Among the data in ChEMBL document CHEMBL1122676, “2,3-Dimethyl-1,4-naphthoquinone derivatives as bioreductive alkylating agents with cross-linking potential” (1984) are Average weight and T/C values, retold here.

Structures are written as SMILES.

Holding throughout (assay type): functional
For experiment [1], the system named is Mus musculus. Kind of experiment: Compound was evaluated for anticancer activity against Sarcoma180 tumor bearing mice by measuring average weight (dose 5 mg/kg daily). The method, boiled down: (§1)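 Sarcoma 180 ascites-bearing CDF1 mice (~10^6 cells ip) dosed ip daily for 6 consecutive days starting 24 h after implantation, drug suspended with 20% aqueous Tween 80 in isotonic saline. Mice weighed during the experiment; percent body weight change from onset to end of therapy recorded as the toxicity index, average per group; 5–15 mice per value.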

Experiment [2] deals with Mus musculus. Kind of experiment: Compound was evaluated for anticancer activity against Sarcoma180 tumor bearing mice by measuring average weight (dose 2.5 mg/kg daily). The method, boiled down:
as §1

Experiment [3] has as its system Mus musculus. In words: Compound was evaluated for anticancer activity against Sarcoma180 tumor bearing mice by measuring T/C X 100 (dose 10 mg/kg daily). The method, boiled down:
(§2)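 CDF1 mice given ~10^6 Sarcoma 180 ascites cells ip (from 7-day donor ascites, saline-diluted); compound as fine suspension in a few drops 20% aqueous Tween 80 made up in isotonic saline, 0.5 mL ip once daily for 6 days from 24 h post-implant. Survival time of treated vs vehicle-injected controls expressed as T/C × 100; 5–15 mice per value.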

Experiment [4] concerns Mus musculus. Kind of experiment: Compound was evaluated for anticancer activity against Sarcoma180 tumor bearing mice by measuring average weight (dose 10 mg/kg daily). The method, boiled down: as §1
Experiment [5] deals with Mus musculus. Kind of experiment: Compound was evaluated for anticancer activity against Sarcoma180 tumor bearing mice by measuring T/C X 100 (dose 5 mg/kg daily). The method, boiled down: as §2
For experiment [6], the system named is Mus musculus. Kind of experiment: Compound was evaluated for anticancer activity against Sarcoma180 tumor bearing mice by measuring T/C X 100 (dose 2.5 mg/kg daily). The method, boiled down:
as §2

Experiment [7] has as its system Mus musculus. Kind of experiment: Compound was evaluated for anticancer activity against Sarcoma180 tumor bearing mice by measuring T/C X 100 (dose 7.5 mg/kg daily). The method, boiled down:
as §2

In experiment [8] the test system is Mus musculus. In words: Compound was evaluated for anticancer activity against Sarcoma180 tumor bearing mice by measuring T/C X 100 (dose 15 mg/kg daily). The method, boiled down: as §2
For experiment [9], the system named is Mus musculus. In words: Compound was evaluated for anticancer activity against Sarcoma180 tumor bearing mice by measuring average weight (dose 15 mg/kg daily). The method, boiled down:
as §1

For experiment [10], the system named is Mus musculus. In words: Compound was evaluated for anticancer activity against Sarcoma180 tumor bearing mice by measuring average weight (dose 7.5 mg/kg daily). The method, boiled down:
as §1

Experiment [11] relates to Mus musculus. Kind of experiment: Compound was evaluated for anticancer activity against Sarcoma180 tumor bearing mice by measuring average weight (dose 3.25 mg/kg daily). The method, boiled down:
as §1

The test system of experiment [12] is Mus musculus. In words: Compound was evaluated for anticancer activity against Sarcoma180 tumor bearing mice by measuring T/C X 100 (dose 3.25 mg/kg daily). The method, boiled down:
as §2

In the case of `CNC(=O)OCC1=C(COC(=O)NC)C(=O)c2ccccc2C1=O`, the Average weight in [1] is on record as -7.6%; in experiment [2], 3.8%; in [4] it was -10%. In addition, the T/C is given as 200 in [3], 177 in experiment [5] and 266 in experiment [6].
As for `O=C1C(CBr)=C(CBr)C(=O)c2ccccc21`, the figures for the T/C in experiment [7], in experiment [8] and in experiment [12] were 130, 140 and 165, respectively. The Average weight in experiment [9] is -14.1%; in experiment [10] it was -14.3%; in experiment [11], -8.8%.
As to `O=C1C(CCl)=C(CCl)C(=O)c2ccccc21`, the T/C is 158 in experiment [7], 122 in [8] and 100 in experiment [12]. Also, the Average weight in [9] is reported as -15.6%; in experiment [10] it was -10.3%; in experiment [11], -15.1%.
Consider `CS(=O)(=O)OCC1=C(COS(C)(=O)=O)C(=O)c2ccccc2C1=O`, for which the results for the Average weight in [1], in experiment [2] and in experiment [4] were 5.9%, 18.4% and -2%, respectively. Also, the T/C amounted to 232 in experiment [3], 204 in experiment [5] and 114 in [6].
For `O=C(NCCCl)OCC1=C(COC(=O)NCCCl)C(=O)c2ccccc2C1=O`, the Average weight is given as -4.3% in experiment [1], 0% in experiment [2] and -7.8% in experiment [4]. The T/C came to 189 in [3], 209 in [5] and 230 in experiment [6].
`O=C1C(CO)=C(CO)C(=O)c2ccccc21`: the values for the T/C in experiment [7], in [8] and in [12] were 51, 37 and 55, respectively. Moreover, the Average weight is -9.9% in experiment [9], -14.3% in experiment [10] and 10.8% in experiment [11].
Consider `CC1=C(C)C(=O)c2ccccc2C1=O`, for which the T/C in experiment [7] stood at 78; in [8], 103; in experiment [12], 104. In addition, the Average weight was 0.5% in experiment [9], 1.3% in [10] and 1.4% in [11].
With `Cc1ccc(S(=O)(=O)OCC2=C(COS(=O)(=O)c3ccc(C)cc3)C(=O)c3ccccc3C2=O)cc1`, the Average weight in [1] was determined as 21%; in experiment [2], 22.3%; in [4] it was 13.8%. The figures for the T/C in experiment [3], in [5] and in experiment [6] were 126, 138 and 130, respectively.
